According to ChEMBL document CHEMBL3044849, “Synthesis and insecticidal activities of novel N-sulfenyl-N'-tert-butyl-N,N'-diacylhydrazines. 1. N-alkoxysulfenate derivatives” (2007):
≈ marks a conversion by molar mass, not a printed value.

How the values were obtained:
Type in all cases: functional
Mythimna separata [1] = test: Stomach toxicity against fourth-instar larval stage of Mythimna separata (Oriental armyworm) in compound-pretreated corn leaves assessed as mortality at 2.5 mg/kg at 25+/-1 degC measured after 4 days
Mythimna separata [2] = test: Stomach toxicity against fourth-instar larval stage of Mythimna separata (Oriental armyworm) in compound-pretreated corn leaves assessed as mortality at 5 mg/kg at 25+/-1 degC measured after 4 days
Mythimna separata [3] = test: Stomach toxicity against fourth-instar larval stage of Mythimna separata (Oriental armyworm) in compound-pretreated corn leaves assessed as mortality at 10 mg/kg at 25+/-1 degC measured after 4 days
Mythimna separata [4] = test: Stomach toxicity against fourth-instar larval stage of Mythimna separata (Oriental armyworm) in compound-pretreated corn leaves assessed as mortality at 25 mg/kg at 25+/-1 degC measured after 4 days
Mythimna separata [5] = test: Stomach toxicity against fourth-instar larval stage of Mythimna separata (Oriental armyworm) in compound-pretreated corn leaves assessed as mortality at 50 mg/kg at 25+/-1 degC measured after 4 days
Mythimna separata [6] = test: Contact toxicity against fourth-instar larval stage of Mythimna separata (Oriental armyworm) assessed as mortality at 25 +/-1 degC applied topically on the thoracic tergite measured per larva after 96 hr
How it was run: (§1)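 Oriental armyworm fourth-instar larvae each received 0.306 µL of acetone dilution at varying concentrations on the thoracic tergite via platinum loop. Acetone-only control. Larvae were returned to rearing conditions at 25 ± 1 °C and mortality was scored 96 h after treatment. LD50 and LD90 were derived from triplicate treatments; ratios use reference over test values.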

Mythimna separata [7] = test: Toxic ratio of RH-5992 LD90 to compound LD90 for fourth-instar larval stage of Mythimna separata (Oriental armyworm) measured after 96 hr; how it was run: as §1
Spodoptera exigua [8] = test: Stomach toxicity against third-instar larval stage of Spodoptera exigua in cabbage leaves assessed as mortality at 25 +/-1 degC treated for 3 secs before larval infestation measured after 3 days by leaf-dip method; settings: for LC50: Spodoptera exigua, Instar larval stage, 72 h
How it was run: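 Leaf-dip assay: fresh cabbage leaf discs (5 cm × 3 cm) were dipped 3 s in test solution and air-dried, then placed singly in boxes with five third-instar beet armyworm larvae per disc. Water- and acetone-treated leaves served as controls. Held at 25 ± 1 °C; percentage mortality was read 3 days after treatment, in triplicate.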

Mythimna separata [9] = test: Toxic ratio of RH-5992 LD50 to compound LD50 for fourth-instar larval stage of Mythimna separata (Oriental armyworm) measured after 96 hr; how it was run: as §1
Ostrinia furnacalis = test: Contact toxicity against fourth-instar larval stage of Ostrinia furnacalis (Asian corn borer) assessed as mortality at 25 +/-1 degC applied topically on the thoracic tergite measured per gm of larva after 48 hr
How it was run: (§2)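 Fourth-instar larvae of tobacco cutworm, Asian corn borer and cotton bollworm were used. Compounds in acetone at five to seven concentrations; 1 µL applied to the thoracic tergite by automatic microapplicator. Acetone-only control. Usually 40 insects per dose, four replicates, kept under rearing conditions at 25 ± 1 °C. Mortality at 48 h gave LD50; ratios use reference LD50 over test LD50.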

Spodoptera litura = test: Contact toxicity against fourth-instar larval stage of Spodoptera litura assessed as mortality at 25 +/-1 degC applied topically on the thoracic tergite measured per gm of larva after 48 hr; how it was run: as §2
Spodoptera exigua [10] = test: Toxic ratio of RH-5992 LC50 to compound LC50 for third-instar larval stage of Spodoptera exigua measured after 3 days by leaf-dip method
Spodoptera exigua [11] = test: Toxic ratio of RH-5992 LC90 to compound LC90 for third-instar larval stage of Spodoptera exigua measured after 3 days by leaf-dip method
Helicoverpa armigera = test: Contact toxicity against fourth-instar larval stage of Helicoverpa armigeraassessed as mortality at 25 +/-1 degC applied topically on the thoracic tergite measured per gm of larva after 48 hr; how it was run: as §2
Mythimna separata [12] = test: Stomach toxicity against fourth-instar larval stage of Mythimna separata (Oriental armyworm) in compound-pretreated corn leaves assessed as mortality at 100 mg/kg at 25+/-1 degC measured after 4 days

## CCc1ccc(C(=O)N(SOCCc2ccccc2)N(C(=O)c2cc(C)cc(C)c2)C(C)(C)C)cc1
Mythimna separata [1]
  mortality at 2.5 mg/kg: 50%
Mythimna separata [2]
  mortality at 5 mg/kg: 90%

## CCc1ccc(C(=O)N(SOCC(F)(F)F)N(C(=O)c2cc(C)cc(C)c2)C(C)(C)C)cc1
Mythimna separata [1]
  mortality at 2.5 mg/kg: 90%
Mythimna separata [2]
  mortality at 5 mg/kg: 100%

## Cc1cc(C)cc(C(=O)N(NC(=O)c2ccc3c(c2C)OC(C)C3)C(C)(C)C)c1 (stereo not drawn) [FUXIAN]
Mythimna separata [1]
  mortality at 2.5 mg/kg: 90%
Mythimna separata [2]
  mortality at 5 mg/kg: 100%

## CCCOSN(C(=O)c1ccccc1)N(C(=O)c1ccccc1)C(C)(C)C
Mythimna separata [3]
  mortality at 10 mg/kg: 10%
Mythimna separata [4]
  mortality at 25 mg/kg: 50%
Mythimna separata [5]
  mortality at 50 mg/kg: 90%

## COSN(C(=O)c1ccc2c(c1C)OC(C)C2)N(C(=O)c1cc(C)cc(C)c1)C(C)(C)C (stereo not drawn)
Mythimna separata [1]
  mortality at 2.5 mg/kg: 80%

## CCc1ccc(C(=O)N(SOCC(C)C)N(C(=O)c2cc(C)cc(C)c2)C(C)(C)C)cc1
Mythimna separata [1]
  mortality at 2.5 mg/kg: 80%
Mythimna separata [2]
  mortality at 5 mg/kg: 100%

## CCc1ccc(C(=O)N(SOCc2ccccc2)N(C(=O)c2cc(C)cc(C)c2)C(C)(C)C)cc1
Mythimna separata [1]
  mortality at 2.5 mg/kg: 70%
Mythimna separata [2]
  mortality at 5 mg/kg: 90%

## CCCCCOSN(C(=O)c1ccc(CC)cc1)N(C(=O)c1cc(C)cc(C)c1)C(C)(C)C
Mythimna separata [1]
  mortality at 2.5 mg/kg: 100%
Mythimna separata [2]
  mortality at 5 mg/kg: 100%

## CCCOSN(C(=O)c1ccc(CC)cc1)N(C(=O)c1cc(C)cc(C)c1)C(C)(C)C
Mythimna separata [3]
  mortality at 10 mg/kg: 100%
Mythimna separata [1]
  mortality at 2.5 mg/kg: 80%
Mythimna separata [2]
  mortality at 5 mg/kg: 90%
Mythimna separata [4]
  mortality at 25 mg/kg: 100%
Mythimna separata [5]
  mortality at 50 mg/kg: 100%

## CCc1ccc(C(=O)NN(C(=O)c2cc(C)cc(C)c2)C(C)(C)C)cc1 [TEBUFENOZIDE]
Mythimna separata [6]
  LD50: 0.0275 µg
  LD90: 0.0739 µg
Mythimna separata [7]
  Ratio: 100
Spodoptera exigua [8]
  LC90: 2648.6 µg/mL (≈ 7510 µM)
  LC50: 83.4 µg/mL (≈ 237 µM)
Mythimna separata [3]
  mortality at 10 mg/kg: 100%
Mythimna separata [1]
  mortality at 2.5 mg/kg: 55%
Mythimna separata [2]
  mortality at 5 mg/kg: 95%
Mythimna separata [9]
  Ratio: 100
Ostrinia furnacalis
  LD50: 59.414 µg
Spodoptera litura
  LD50: 527.12 µg
Spodoptera exigua [10]
  RatioLC50: 1
Spodoptera exigua [11]
  Ratio: 1
Helicoverpa armigera
  LD50: 1311.9 µg

## CCOSN(C(=O)c1ccc(CC)cc1)N(C(=O)c1cc(C)cc(C)c1)C(C)(C)C
Mythimna separata [3]
  mortality at 10 mg/kg: 100%
Mythimna separata [1]
  mortality at 2.5 mg/kg: 70%
Mythimna separata [2]
  mortality at 5 mg/kg: 100%
Mythimna separata [4]
  mortality at 25 mg/kg: 100%
Mythimna separata [5]
  mortality at 50 mg/kg: 100%

## CC(C)(C)OSN(C(=O)c1ccccc1)N(C(=O)c1ccccc1)C(C)(C)C
Mythimna separata [3]
  mortality at 10 mg/kg: 10%
Mythimna separata [4]
  mortality at 25 mg/kg: 100%
Mythimna separata [5]
  mortality at 50 mg/kg: 100%

## CCCCOSN(C(=O)c1ccc(CC)cc1)N(C(=O)c1cc(C)cc(C)c1)C(C)(C)C
Mythimna separata [3]
  mortality at 10 mg/kg: 100%
Mythimna separata [1]
  mortality at 2.5 mg/kg: 90%
Mythimna separata [2]
  mortality at 5 mg/kg: 100%
Mythimna separata [4]
  mortality at 25 mg/kg: 100%
Mythimna separata [5]
  mortality at 50 mg/kg: 100%

## CCc1ccc(C(=O)N(SOC(C)C)N(C(=O)c2cc(C)cc(C)c2)C(C)(C)C)cc1
Mythimna separata [3]
  mortality at 10 mg/kg: 100%
Mythimna separata [1]
  mortality at 2.5 mg/kg: 50%
Mythimna separata [2]
  mortality at 5 mg/kg: 100%
Mythimna separata [4]
  mortality at 25 mg/kg: 100%
Mythimna separata [5]
  mortality at 50 mg/kg: 100%

## CCc1ccc(C(=O)N(SOCCOC)N(C(=O)c2cc(C)cc(C)c2)C(C)(C)C)cc1
Mythimna separata [1]
  mortality at 2.5 mg/kg: 70%
Mythimna separata [2]
  mortality at 5 mg/kg: 90%

## CCc1ccc(C(=O)N(SOCCF)N(C(=O)c2cc(C)cc(C)c2)C(C)(C)C)cc1
Mythimna separata [1]
  mortality at 2.5 mg/kg: 70%
Mythimna separata [2]
  mortality at 5 mg/kg: 100%

## CCc1ccc(C(=O)N(SOC)N(C(=O)c2cc(C)cc(C)c2)C(C)(C)C)cc1
Mythimna separata [6]
  LD50: 0.0195 µg
  LD90: 0.0479 µg
Mythimna separata [7]
  Ratio: 154
Spodoptera exigua [8]
  LC90: 524.29 µg/mL (≈ 1260 µM)
  LC50: 24.4 µg/mL (≈ 58.7 µM)
Mythimna separata [3]
  mortality at 10 mg/kg: 100%
Mythimna separata [1]
  mortality at 2.5 mg/kg: 100%
Mythimna separata [2]
  mortality at 5 mg/kg: 100%
Mythimna separata [9]
  Ratio: 141
Ostrinia furnacalis
  LD50: 44.961 µg
Spodoptera litura
  LD50: 16.061 µg
Spodoptera exigua [10]
  RatioLC50: 3.4
Spodoptera exigua [11]
  Ratio: 5.1
Mythimna separata [4]
  mortality at 25 mg/kg: 100%
Helicoverpa armigera
  LD50: 73.907 µg

## CC(C)(C)N(NC(=O)c1ccccc1)C(=O)c1ccccc1 [RH-5849]
Mythimna separata [3]
  mortality at 10 mg/kg: 0%
Mythimna separata [4]
  mortality at 25 mg/kg: 70%
Mythimna separata [5]
  mortality at 50 mg/kg: 100%

## COSN(C(=O)c1ccccc1)N(C(=O)c1ccccc1)C(C)(C)C
Mythimna separata [3]
  mortality at 10 mg/kg: 0%
Mythimna separata [4]
  mortality at 25 mg/kg: 100%
Mythimna separata [5]
  mortality at 50 mg/kg: 100%

## CCOCCOSN(C(=O)c1ccc(CC)cc1)N(C(=O)c1cc(C)cc(C)c1)C(C)(C)C
Mythimna separata [1]
  mortality at 2.5 mg/kg: 90%
Mythimna separata [2]
  mortality at 5 mg/kg: 100%

## CCc1ccc(C(=O)N(SOC(C)(C)CC)N(C(=O)c2cc(C)cc(C)c2)C(C)(C)C)cc1
Mythimna separata [1]
  mortality at 2.5 mg/kg: 70%
Mythimna separata [2]
  mortality at 5 mg/kg: 80%

## CCc1ccc(C(=O)N(SOC(C)(C)C)N(C(=O)c2cc(C)cc(C)c2)C(C)(C)C)cc1
Mythimna separata [3]
  mortality at 10 mg/kg: 100%
Mythimna separata [1]
  mortality at 2.5 mg/kg: 60%
Mythimna separata [2]
  mortality at 5 mg/kg: 70%
Mythimna separata [4]
  mortality at 25 mg/kg: 100%
Mythimna separata [5]
  mortality at 50 mg/kg: 100%

## CC(C)OSN(C(=O)c1ccccc1)N(C(=O)c1ccccc1)C(C)(C)C
Mythimna separata [3]
  mortality at 10 mg/kg: 10%
Mythimna separata [4]
  mortality at 25 mg/kg: 100%
Mythimna separata [5]
  mortality at 50 mg/kg: 100%

## CCOSN(C(=O)c1ccccc1)N(C(=O)c1ccccc1)C(C)(C)C
Mythimna separata [12]
  mortality at 100 mg/kg: 100%
Mythimna separata [4]
  mortality at 25 mg/kg: 0%
Mythimna separata [5]
  mortality at 50 mg/kg: 85%
